Screening results from PubChem BioAssay.
PGE2 EP2 inh = blocks the human prostaglandin E2 receptor EP2 | P43116 | C6 glioma cells expressing human EP2, cAMP TR-FRET; cells stimulated with saturating PGE2 | inhibition, % at 25 µM | actives 0.52% (n = 260,000) | AID 1422;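 active means percent inhibition above 40 after rounding to a whole number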;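 further: rat C6 glioma host cells with rolipram phosphodiesterase inhibitor present; the protocol text gives 20 µM as final concentration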
Target sequence (P43116 whole entry, looked up): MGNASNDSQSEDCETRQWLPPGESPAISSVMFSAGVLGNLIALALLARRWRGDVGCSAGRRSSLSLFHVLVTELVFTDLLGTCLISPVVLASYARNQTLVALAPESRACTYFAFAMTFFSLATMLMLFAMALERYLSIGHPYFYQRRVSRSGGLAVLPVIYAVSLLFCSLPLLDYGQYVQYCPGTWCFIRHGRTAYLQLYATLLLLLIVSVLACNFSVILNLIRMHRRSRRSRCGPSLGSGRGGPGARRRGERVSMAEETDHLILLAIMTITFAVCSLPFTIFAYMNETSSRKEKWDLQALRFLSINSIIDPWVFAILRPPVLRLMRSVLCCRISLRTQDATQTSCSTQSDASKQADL
Exocytosis inh = blocks lytic granule exocytosis; TALL-104 LAMP-1 surface exposure, flow cytometry; cells stimulated with thapsigargin and PMA; inhibition, % at 10 µM; actives 0.66% (n = 360,000);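 active means inhibition above about 55%, limit read from the data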
MC4R barr agon = activates human MC4R beta-arrestin recruitment. AID 540308. U2OS MC4R beta-arrestin complementation, luminescence; percent of melanotan II response, DMSO zero. activation, % at 8.9 µM. P32245. actives 0.98% (n = 360,000);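 active means activation above a per-plate cutoff, the mean activation of sample wells on that plate plus 3 SD, cut at about 8% in these data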
EP2 modulator = modulators of human EP2 prostaglandin E2 receptor; EP2-expressing cells, cAMP HTRF FRET, PGE2 co-stimulation; P43116; actives 0.83% (n = 260,000); induction, % at 25 µM;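 active means compounds whose cAMP rise, as percent of the full-agonist control response, exceeds 60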;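 further: rat C6 glioma line stably carrying human EP2 under a CMV promoter; the protocol text gives 20 µM as final concentration; 100% = response of wells given 1 µM PGE2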
T cell modulator = T cell immune modulators affecting CD8 T cell-vesicle binding. 2C CD8+ T cell-vesicle binding, flow cytometry; stronger effect = lower value. response (vesicle binding), % at 7 µM. actives 0.068% (n = 330,000). AID 2052;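 active means response, share of CD8 T cells binding vesicles, and their 90th percentile fluorescence all below set limits, cut at about 80% in these data, passing the limit was not always enough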;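 further: values below 100% mean blocked vesicle binding to the CD8+ T cells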
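incubation = binding step 1.5 h, 37 °C, antibody labelling 20 min, ice | test system = 2C mouse CD8+ T cells | read-out basis = percent CD8+ FL2 mean versus row control | controls = Peptide-free naked vesicles (low) and QL9 vesicles with 0.7% DMSO vehicle (high) | detection = flow cytometry of vesicle-bound cells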
MC4R antagonist = human MC4R antagonism in cAMP assay | actives 0.48% (n = 360,000) | MC4R-expressing cells, MTII-stimulated cAMP, LANCE TR-FRET | inhibition, % at 6.5 µM | AID 540295;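 active means inhibition above its plate's cutoff, the mean of tested wells on that plate plus 3 SD, cut at about 29% in these data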;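 further: 0% = Melanotan II alone and 100% = Melanotan II plus saturating MCL0020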
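Assay system: human MC4R-expressing U2OS cells; reagent: Melanotan II stimulation of cells; dosing: 6.5 µM single dose; timing: compound 30 min, challenge 1 h, detection 1 h; signal: TR-FRET cAMP assay; replicates: one well per compound, no replicates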
An asterisk follows results filed as active; i = inactive; x = not tested or not shown; ! = a repeat was not active. Only some compounds are listed: those with a hit (about 2.6% of all), similar ones and a draw of the others.

SMILES	PGE2 EP2 inh	Exocytosis inh	MC4R barr agon	EP2 modulator	T cell modulator	MC4R antagonist
O=C1N[C@@H](c2ccccc2)COC(=O)[C@@H](Cc2ccc(F)cc2)C/C=C\C[C@H]1CC(=O)N(CCO)Cc1ccccc1	x	19	-1	x	203	10
CCOP(=O)(OCC)C(NCc1ccccc1)c1ccc(Br)cc1 (configuration not stated)	12	-3	-3	49	281	5
O=c1[nH]c(Sc2ccc([N+](=O)[O-])cc2[N+](=O)[O-])nc2ccccc12	x	90*	-3	x	475	6
C#CCOCCOCCOCCNc1nc(N2CCN(C(=O)[C@H](CCCCN)n3cc([C@@H](N)CO)nn3)CC2)nc(N2CCN(C(=O)[C@H](Cc3ccc(O)cc3)n3cc([C@@H](N)CC(C)C)nn3)CC2)n1	9	68*	-1	12	451	0
Cc1nn(C(=O)c2cccnc2)c(C)c1Sc1ccc(Br)cc1	-2	59*	-1	-23	i	13
O=C(Nc1nn[nH]n1)c1nc(-c2ccccc2)cc(=O)[nH]1	55*	x	x	20	x	x
CCOC(=O)c1c(NC(=O)C(Sc2ccccc2)c2ccccc2)sc(C(N)=O)c1C (configuration not stated)	7	2	4	41	259	7
COc1cc(C(=O)NCCc2c[nH]c3ccccc23)ccc1OCc1c(C)noc1C	88*	3	2	-103	288	4
CCCc1nn(C)c(C(=O)Nc2cccc(CC)c2)c1Cl	4	5	6	-25	476	6
CCCN1C(=O)/C(=C/c2ccc(C)o2)SC1=Nc1ccc(OC)cc1	8	80*	3	31	312	11
CCCCC(=O)N1CCCC(c2nc3c(nnn3Cc3cc(C)ccc3C)c(=O)[nH]2)C1 (configuration not stated)	4	2	-2	15	321	-1
Cc1cc(S(=O)(=O)Nc2ccc3ccccc3c2)c(C)s1	2	10	8.8*	-33	200	-6
CCCCNC(=O)C1CCN(S(=O)(=O)N2CCOCC2)CC1	5	-3	-2	6	476	3
O=C1/C(=C/c2ccncc2)Oc2cc(OS(=O)(=O)c3ccccc3)ccc21	10	50	-2	-32	676	1
CCC1(C)CC2(CCCN(CCC(=O)c3ccccc3)C2)CCO1 (configuration not stated)	81*!	-3	-2	-94	428	14
Cc1[nH]c2ccccc2c1C(=O)COC(=O)C1CC(O)CN1S(=O)(=O)c1ccc(Cl)cc1 (configuration not stated)	x	3	0	x	507	-1
Cc1ccc(OCCn2cc(C#N)c3ccccc32)cc1	12	68*	-1	40	212	2
CCc1ccc2c(c1)-c1c(s[s+]c1SC(C)=O)C(C)(C)N2	9	x	x	65*	x	x
CSc1ccc(-c2nnn(Cc3ccc(Br)cc3)n2)cc1	43*	-2	0	-42	462	0
Cc1c(C(=O)N2CCN(CCc3ccccc3)CC2)oc2ccccc12	8	1	2	-41	242	-4
Cc1noc(-c2ccccc2OC(=O)c2ccccc2)n1	6	0	-2	64*	426	-4
O=C(Nc1ccc(S(=O)(=O)N2CCOCC2)cc1)c1ccc([N+](=O)[O-])o1	49*	-1	-1	-43	109	10
COC(=O)c1ccccc1NC(=O)N1CCN(c2ccc(OC)cc2)CC1	6	2	2	17	320	8
CN(C)C1=C(Cl)C(=O)N(c2ccc(Cl)c(Cl)c2)C1=O	5	-3	6	16	152	27
CCOC(=O)c1sc2ncnc(N3CCN(C)CC3)c2c1C	3	2	1	11	368	0
SMILES	PGE2 EP2 inh	Exocytosis inh	MC4R barr agon	EP2 modulator	T cell modulator	MC4R antagonist
CCN(CC)CCCNc1nc(N)c([N+](=O)[O-])c(N2CCCCCC2)n1	x	2	-2	x	207	6
CC(=O)c1cc(C(=O)NC2(c3ccccc3)CCCC2)cs1	2	x	x	-30	x	x
COc1ccc(C2c3ccc4ccccc4c3Oc3ncn(CCCO)c(=N)c32)cc1 (configuration not stated)	14	65*	1	-33	116	13
NC(=S)N=Nc1c(O)n(CCCl)c2ccc(Cl)cc12	3	57*	-5	26	220	-11
Cc1ccc(NC(=O)CNC(=O)c2ccc(Br)o2)nc1	x	-2	1	x	289	-3
O=C(c1ccccc1)N1N=C(c2ccc(F)cc2)CC1c1ccc(F)cc1 (configuration not stated)	x	-6	2	x	x	11
CCOC(=O)c1sc(Nc2ccc(C)cc2C)nc1C	9	0	0	64*	615	4
COc1cc(-c2cnc3c(NC=O)cc(-c4ccc(C)cc4)cn23)cc(OC)c1OC	x	21	0	x	x	-34
CCc1c(C)sc2nc(C(C)C)n3c(=O)n(CCC(N)=O)nc3c12	x	x	x	-50	x	x
CC1(C)Cc2ccccc2C(C(=O)Nc2ccccc2Cl)N1 (configuration not stated)	10	x	x	63*	x	x
CC[n+]1ccc(/C=C/c2ccc(N(C)C)cc2)c2ccccc21	96*	-6	-8	-316	x	-26
CN(C)CCCN(C(=O)/C=C/c1cccs1)c1nc2c(F)cccc2s1	6	57*	1	-58	x	0
CC(=O)Nc1ccc(NC(=O)CCCN2C(=O)c3ccccc3C2=O)cc1	8	1	5	-14	785	-5
CCN(CC(=O)Nc1ccc(NC(C)=O)cc1)C(=O)CCN1C(=O)c2cccc([N+](=O)[O-])c2C1=O	x	-1	-2	x	251	5
Cc1ccc(/C=C2/NC(=O)N(Cc3ccccc3)C2=O)s1	6	-4	0	-19	232	8
OC(CNCCc1ccc(Cl)cc1)COCc1ccco1 (configuration not stated)	6	1	2	41	380	17
O=C(COC(=O)c1cccnc1Nc1ccccc1F)NCCN1C(=O)CSC1=O	-4	-2	-1	-30	598	4
CCn1c(=O)[nH]c2c(C(N)=O)nc(-c3cccc(OC)c3)nc21	x	x	x	0	x	x
CCN(CC)S(=O)(=O)c1ccc(NN)nc1	9	-2	1	-3	196	-3
O=c1oc2c(CN3CCOCC3)c(O)ccc2c2c1CCC2	4	2	-1	13	442	4
CN(C)C(=O)/C(=C\c1ccc(-c2cccc([N+](=O)[O-])c2)o1)NC(=O)c1ccccc1	4	-2	-1	24	282	8
CC(=O)O[C@@H]1CC[C@@]2(C)C(C[C@@H](OC(C)=O)[C@@]3(C)C4=CC(=O)O[C@@H](c5ccoc5)[C@]4(C)CCC23)C1(C)C (some centres not stated)	13	x	x	2	x	x
